Assay results: paper PMC5527967 (The Prostate, 2017)
“And” between values parts separate entries of the source, which are not always exact repeats. Equal values may be shown once. Read-outs that look alike come from different tables or passages of the source.

What was measured:
Akt pS473 in LNCaP cells = test: Western blot of Akt pS473; assay type: cell-based; settings: 5 μM, 4 h
[1] = tested on: Akt pS473 in LNCaP/shPIK3CB#3 cells; test: Western blot of Akt pS473; assay type: cell-based; settings: LNCaP/shPIK3CB#3, 5 μM, 4 h
aqueous solubility assay = assay type: physicochemical
p110α = p110α (Homo sapiens, UniProt P42336); test: cell lysate CETSA; assay type: binding
Sequence of p110α (P42336 whole entry): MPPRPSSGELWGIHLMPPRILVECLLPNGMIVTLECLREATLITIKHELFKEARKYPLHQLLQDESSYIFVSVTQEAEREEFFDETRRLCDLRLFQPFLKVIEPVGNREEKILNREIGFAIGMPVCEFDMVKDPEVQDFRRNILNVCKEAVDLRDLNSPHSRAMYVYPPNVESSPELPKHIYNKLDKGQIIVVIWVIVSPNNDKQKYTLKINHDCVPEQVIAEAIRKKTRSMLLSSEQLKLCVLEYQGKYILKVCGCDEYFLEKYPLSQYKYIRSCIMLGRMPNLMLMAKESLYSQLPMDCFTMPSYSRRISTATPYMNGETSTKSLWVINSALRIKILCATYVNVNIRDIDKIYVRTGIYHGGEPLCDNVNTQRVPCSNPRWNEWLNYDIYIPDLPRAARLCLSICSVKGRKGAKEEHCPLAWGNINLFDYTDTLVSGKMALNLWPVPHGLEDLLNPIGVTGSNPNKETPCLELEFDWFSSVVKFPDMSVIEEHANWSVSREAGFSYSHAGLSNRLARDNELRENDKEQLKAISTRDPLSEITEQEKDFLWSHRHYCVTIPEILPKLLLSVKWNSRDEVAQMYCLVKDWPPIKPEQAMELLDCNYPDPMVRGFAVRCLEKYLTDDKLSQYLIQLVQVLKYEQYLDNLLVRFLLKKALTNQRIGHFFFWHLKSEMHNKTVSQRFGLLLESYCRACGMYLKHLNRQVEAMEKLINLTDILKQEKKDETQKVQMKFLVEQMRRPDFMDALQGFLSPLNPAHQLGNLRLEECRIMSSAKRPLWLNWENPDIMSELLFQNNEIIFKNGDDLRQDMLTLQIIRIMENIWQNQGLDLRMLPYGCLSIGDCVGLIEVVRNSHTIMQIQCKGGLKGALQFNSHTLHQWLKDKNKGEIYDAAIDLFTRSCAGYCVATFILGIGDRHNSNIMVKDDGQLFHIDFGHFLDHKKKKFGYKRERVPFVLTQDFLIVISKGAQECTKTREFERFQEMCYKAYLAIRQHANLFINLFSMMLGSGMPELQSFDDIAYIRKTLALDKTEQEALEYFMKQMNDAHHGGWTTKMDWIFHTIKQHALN
Summary of the method: (§1)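 Exponentially grown PC-3 cells in RIPA with protease inhibitors were put through three liquid-nitrogen freeze-thaw cycles, then ultracentrifuged 20 min at 4°C. Soluble lysate was incubated with test compound (5 μM) or DMSO for 45 min at room temperature. Aliquots were heated 3 min at 37–69°C in 4°C steps, cooled 3 min, and spun. Supernatant was Western blotted. Bands were normalized to 0–100% and fitted with a Boltzmann sigmoid. ΔTm50 is the compound-minus-solvent temperature at 50% band loss. Three experiments.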

p110β [2] = target: T1, p110β (Homo sapiens, UniProt P42338); test: cell lysate CETSA; assay type: binding
T1 sequence (P42338 whole entry): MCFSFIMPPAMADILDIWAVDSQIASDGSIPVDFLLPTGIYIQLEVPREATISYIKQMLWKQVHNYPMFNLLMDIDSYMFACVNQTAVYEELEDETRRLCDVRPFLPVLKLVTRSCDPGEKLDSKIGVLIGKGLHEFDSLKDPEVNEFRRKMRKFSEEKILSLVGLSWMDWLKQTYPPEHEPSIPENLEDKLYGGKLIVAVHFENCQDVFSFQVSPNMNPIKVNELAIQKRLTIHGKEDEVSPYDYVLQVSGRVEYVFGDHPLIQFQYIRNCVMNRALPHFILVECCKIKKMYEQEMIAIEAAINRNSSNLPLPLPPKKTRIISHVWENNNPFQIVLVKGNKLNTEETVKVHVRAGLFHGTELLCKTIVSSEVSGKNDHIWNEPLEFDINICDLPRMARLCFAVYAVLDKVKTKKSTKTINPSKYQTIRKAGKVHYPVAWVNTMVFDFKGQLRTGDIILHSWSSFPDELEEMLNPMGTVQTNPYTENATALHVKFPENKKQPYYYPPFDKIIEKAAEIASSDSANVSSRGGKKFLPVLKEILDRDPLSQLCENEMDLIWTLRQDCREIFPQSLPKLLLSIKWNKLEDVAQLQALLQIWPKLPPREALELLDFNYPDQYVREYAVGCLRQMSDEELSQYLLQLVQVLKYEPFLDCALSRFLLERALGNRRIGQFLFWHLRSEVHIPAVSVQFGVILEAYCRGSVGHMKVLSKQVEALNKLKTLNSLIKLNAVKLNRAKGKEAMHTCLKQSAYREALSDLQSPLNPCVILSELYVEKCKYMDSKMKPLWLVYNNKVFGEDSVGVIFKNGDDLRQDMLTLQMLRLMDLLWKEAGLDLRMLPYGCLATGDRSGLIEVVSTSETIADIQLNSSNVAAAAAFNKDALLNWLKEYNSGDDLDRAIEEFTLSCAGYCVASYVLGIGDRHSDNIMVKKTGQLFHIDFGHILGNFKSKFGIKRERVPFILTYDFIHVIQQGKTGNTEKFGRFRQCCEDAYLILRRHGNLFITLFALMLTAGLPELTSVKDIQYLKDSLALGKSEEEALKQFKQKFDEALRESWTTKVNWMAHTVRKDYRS
Summary of the method: as §1

p110γ = p110γ (Homo sapiens, UniProt P48736); test: cell lysate CETSA; assay type: binding
Sequence of p110γ (P48736 whole entry): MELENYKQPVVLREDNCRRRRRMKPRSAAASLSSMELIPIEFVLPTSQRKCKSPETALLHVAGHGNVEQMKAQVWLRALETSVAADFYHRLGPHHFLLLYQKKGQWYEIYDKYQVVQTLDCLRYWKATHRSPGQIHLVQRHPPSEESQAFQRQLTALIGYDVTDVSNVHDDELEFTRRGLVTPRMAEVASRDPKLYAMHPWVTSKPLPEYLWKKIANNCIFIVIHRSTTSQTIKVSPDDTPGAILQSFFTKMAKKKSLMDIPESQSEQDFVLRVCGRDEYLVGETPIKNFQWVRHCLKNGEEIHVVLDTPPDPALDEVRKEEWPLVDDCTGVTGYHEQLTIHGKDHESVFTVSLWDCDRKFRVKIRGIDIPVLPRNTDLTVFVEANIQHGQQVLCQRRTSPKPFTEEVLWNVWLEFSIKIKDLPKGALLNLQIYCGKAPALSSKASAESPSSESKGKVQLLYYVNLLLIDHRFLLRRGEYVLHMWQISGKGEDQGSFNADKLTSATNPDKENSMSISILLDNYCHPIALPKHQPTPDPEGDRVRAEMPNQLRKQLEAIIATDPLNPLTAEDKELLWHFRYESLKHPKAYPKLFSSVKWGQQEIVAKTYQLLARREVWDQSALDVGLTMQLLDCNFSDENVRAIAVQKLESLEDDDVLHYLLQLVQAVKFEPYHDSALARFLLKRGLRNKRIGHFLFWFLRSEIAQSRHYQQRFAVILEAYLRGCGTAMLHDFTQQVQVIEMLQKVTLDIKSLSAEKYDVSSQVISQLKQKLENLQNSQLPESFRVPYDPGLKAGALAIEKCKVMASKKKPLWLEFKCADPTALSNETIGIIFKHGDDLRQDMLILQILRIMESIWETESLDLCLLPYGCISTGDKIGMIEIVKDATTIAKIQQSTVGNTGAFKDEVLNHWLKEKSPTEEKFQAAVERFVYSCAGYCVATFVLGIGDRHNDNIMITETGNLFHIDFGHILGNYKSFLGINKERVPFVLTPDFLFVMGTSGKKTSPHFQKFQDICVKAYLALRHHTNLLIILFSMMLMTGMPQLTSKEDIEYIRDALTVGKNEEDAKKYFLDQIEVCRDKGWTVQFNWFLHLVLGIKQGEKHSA
Summary of the method: as §1

VPS34 = VPS34 (Homo sapiens, UniProt Q8NEB9); test: cell lysate CETSA; assay type: binding
Sequence of VPS34 (Q8NEB9 whole entry): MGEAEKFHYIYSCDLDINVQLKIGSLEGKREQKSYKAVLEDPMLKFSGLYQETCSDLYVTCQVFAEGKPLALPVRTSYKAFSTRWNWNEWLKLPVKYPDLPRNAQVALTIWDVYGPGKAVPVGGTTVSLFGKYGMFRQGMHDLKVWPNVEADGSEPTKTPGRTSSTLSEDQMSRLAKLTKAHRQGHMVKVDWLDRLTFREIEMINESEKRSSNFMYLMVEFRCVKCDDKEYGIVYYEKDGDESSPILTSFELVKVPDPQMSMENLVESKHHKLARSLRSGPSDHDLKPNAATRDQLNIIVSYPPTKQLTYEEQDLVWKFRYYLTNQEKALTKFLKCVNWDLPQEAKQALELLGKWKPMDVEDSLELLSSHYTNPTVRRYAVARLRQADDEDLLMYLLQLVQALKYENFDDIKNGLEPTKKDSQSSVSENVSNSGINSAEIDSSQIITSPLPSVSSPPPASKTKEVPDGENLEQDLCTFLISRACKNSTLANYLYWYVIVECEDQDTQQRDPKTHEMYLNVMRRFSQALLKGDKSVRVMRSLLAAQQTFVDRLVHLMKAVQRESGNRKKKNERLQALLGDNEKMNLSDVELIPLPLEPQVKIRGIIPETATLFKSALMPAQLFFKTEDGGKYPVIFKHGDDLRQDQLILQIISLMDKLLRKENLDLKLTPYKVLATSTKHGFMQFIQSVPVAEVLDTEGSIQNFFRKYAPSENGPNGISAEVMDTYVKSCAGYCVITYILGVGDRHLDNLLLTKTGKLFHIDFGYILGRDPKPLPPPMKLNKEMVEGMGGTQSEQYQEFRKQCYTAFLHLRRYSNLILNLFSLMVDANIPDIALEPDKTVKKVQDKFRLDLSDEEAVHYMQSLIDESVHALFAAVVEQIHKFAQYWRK
Summary of the method: as §1

Akt [3] = test: cell lysate CETSA; assay type: binding; settings: cell lysate (in vitro), PC-3, compound 5 μM
Summary of the method: as §1

p110β [4] = target: T1, p110β; test: whole cell CETSA; assay type: cell-based; settings: whole cell (in vivo), PC-3
Summary of the method: (§2)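 Intact PC-3 cells in regular media treated with test compound or solvent for 4 hrs, washed and collected in cold PBS. Aliquoted pellets heated 3 min at 37–69°C (4°C steps), cooled 2 min at room temperature, then iced. Lysed in RIPA by three liquid-nitrogen freeze-thaw cycles; soluble fraction Western blotted. Densities normalized 0–100%, Boltzmann sigmoid fit; ΔTm50 as compound vs solvent shift at 50% band loss.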

Akt [5] = test: whole cell CETSA; assay type: cell-based; settings: whole cell (in vivo), PC-3
Summary of the method: as §2

C4-2B cells [6] = test: WST-8 cell growth inhibition; assay type: cell-based; settings: read-out: Cell Growth Inhibition EC50 (95% CI)
Summary of the method: (§3)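 Cells seeded at 8,000 per well and grown 24 hrs, then exposed to increasing concentrations of test compound or solvent for 3 days. WST-8 reagent added for 2 hrs at 37°C and OD read at 450 nm. Growth inhibition taken as percentage of solvent control OD. EC50 from log concentration vs normalized response fit, variable slope. Three independent experiments.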

C4-2B/MDV-R cells [7] = test: WST-8 cell growth inhibition; assay type: cell-based; settings: read-out: Cell Growth Inhibition EC50 (95% CI)
Summary of the method: as §3

22RV1 cells = test: WST-8 cell growth inhibition; assay type: cell-based; settings: read-out: Cell Growth Inhibition EC50 (95% CI)
Summary of the method: as §3

PC-3 cells = test: WST-8 cell growth inhibition; assay type: cell-based; settings: read-out: Cell Growth Inhibition EC50 (95% CI)
Summary of the method: as §3

Akt pS473 in C4-2B cells = test: Western blot of FBS-stimulated Akt pS473; assay type: cell-based; settings: 5 μM
Summary of the method: (§4)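 Cells serum-starved overnight, pretreated with test compound, then given 10% FBS. Lysates made in RIPA buffer with protease inhibitor cocktail, equal protein run on SDS-PAGE and transferred to PVDF. Blocked in 10% nonfat milk 1 hr, primary antibody (Akt pS473) overnight at 4°C, HRP secondary, chemiluminescent detection. Actin used as loading control.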

[8] = tested on: Akt pS473 in C4-2B/MDV-R cells; test: Western blot of FBS-stimulated Akt pS473; assay type: cell-based; settings: 5 μM
Summary of the method: as §4

C4-2B cells [9] = test: flow cytometry cell cycle analysis; assay type: cell-based; settings: 16 h after 10% FBS
Summary of the method: (§5)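 Cells serum-starved overnight to synchronise, pretreated 30 min with solvent or test compound, then stimulated with 10% FBS for 16 h. Cells trypsinized, fixed and stained with propidium iodide. Counted on a flow cytometer (FACS) and cell cycle phase distribution calculated. Mean and SEM from at least three repeated experiments.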

C4-2B/MDV-R cells [10] = test: flow cytometry cell cycle analysis; assay type: cell-based; settings: 16 h after 10% FBS
Summary of the method: as §5

[11] = tested on: cyclin D1, CDK6 and p27^kip1 in C4-2B cells; test: Western blot of G1 phase proteins; assay type: cell-based; settings: 5 μM
Summary of the method: (§6)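 After overnight serum starvation, cells received a 30-min pretreatment with solvent or test compound (5 μM), were stimulated with 10% FBS and were harvested at several time points. Lysates (RIPA plus protease inhibitors) were immunoblotted on PVDF for cyclin D1, CDK6 and p27kip1, with chemiluminescent detection and actin as loading control.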

[12] = tested on: cyclin D1, CDK6 and p27^kip1 in C4-2B/MDV-R cells; test: Western blot of G1 phase proteins; assay type: cell-based; settings: 5 μM
Summary of the method: as §6

human p110α/p85α = human p110α/p85α (Homo sapiens, UniProt P42336); test: Kinase-Glo Plus luminescent kinase assay; assay type: biochemical; settings: read-out: IC50 p110α; 2 μM ATP, 37°C, 2 h
Sequence of human p110α/p85α (P42336 whole entry): as the sequence (P42336 whole entry) above
Sequence of human p110α/p85α (P27986 whole entry partner): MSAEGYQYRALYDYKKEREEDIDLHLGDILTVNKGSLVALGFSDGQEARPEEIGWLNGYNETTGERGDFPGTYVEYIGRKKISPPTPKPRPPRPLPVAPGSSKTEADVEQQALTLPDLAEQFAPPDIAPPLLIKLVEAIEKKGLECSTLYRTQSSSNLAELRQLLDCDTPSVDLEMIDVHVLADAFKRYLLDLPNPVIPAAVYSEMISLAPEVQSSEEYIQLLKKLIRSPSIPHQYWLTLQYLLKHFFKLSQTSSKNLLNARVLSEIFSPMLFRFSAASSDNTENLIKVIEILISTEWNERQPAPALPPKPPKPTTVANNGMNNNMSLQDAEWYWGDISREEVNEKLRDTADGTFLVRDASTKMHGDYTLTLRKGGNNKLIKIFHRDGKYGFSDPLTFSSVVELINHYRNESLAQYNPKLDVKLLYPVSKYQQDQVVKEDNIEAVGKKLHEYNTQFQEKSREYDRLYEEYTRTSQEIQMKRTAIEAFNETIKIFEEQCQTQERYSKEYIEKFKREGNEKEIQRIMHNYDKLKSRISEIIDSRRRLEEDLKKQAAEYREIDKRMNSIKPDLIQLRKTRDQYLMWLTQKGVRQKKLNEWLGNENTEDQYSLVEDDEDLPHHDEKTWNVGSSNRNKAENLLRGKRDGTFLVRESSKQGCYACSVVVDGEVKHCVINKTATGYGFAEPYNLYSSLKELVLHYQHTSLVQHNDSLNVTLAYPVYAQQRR

human p110δ/p85α = human p110δ/p85α (Homo sapiens, UniProt O00329); test: Kinase-Glo Plus luminescent kinase assay; assay type: biochemical; settings: read-out: IC50 p110δ; 2 μM ATP, 37°C, 2 h
[13] = cell lysate (in vitro), PC-3, compound 5 μM

In the case of O=c1[nH]c2ccccc2n1C1CCN(Cc2ccc(-c3nc4cc5[nH]cnc5cc4nc3-c3ccccc3)cc2)CC1 [AKT-i8], the “effect on Akt pS473” value (Akt pS473 in LNCaP cells) is reported as “completely abolished” and the “effect on Akt pS473” value [1] is reported as “retained their full capacity”.
In the case of Cc1cc([C@@H](C)Nc2ccccc2C(=O)O)c2nc(N3CCOCC3)cc(=O)n2c1 [AZD6482], the “effect on Akt pS473” value (Akt pS473 in LNCaP cells) is reported as “completely abolished” and the “effect on Akt pS473” value [1] is reported as “only partially inhibited”.
For C[C@@H](Nc1cc(F)cc(F)c1)c1cc(C(=O)N(C)C)cc2c(=O)cc(N3CCOCC3)oc12 [AZD8186], the “effect on Akt pS473” value (Akt pS473 in LNCaP cells) was “completely abolished” and the “effect on Akt pS473” value [1] was “only partially inhibited”.
In the case of Nc1cc(C(F)(F)F)c(-c2cc(N3CCOCC3)nc(N3CCOCC3)n2)cn1 [BKM120], the “effect on Akt pS473” value (Akt pS473 in LNCaP cells) is reported as “completely abolished” and the “effect on Akt pS473” value [1] is reported as “retained their full capacity”.
For CC(CC(C(N)=O)(c1ccccc1)c1ccccc1)N(C)C (stereo not drawn) [BL139], the solubility (aqueous solubility assay; aqueous) was 37400 µg/mL and 99200 µM, the ΔTm at 5 µM (p110α; human, 0.75 h, read-out: ΔTm50 p110α) was 1.51 °C and the ΔTm at 5 µM (p110β [2]; human, 0.75 h, read-out: ΔTm50 p110β) was 12.4 °C. For the same compound, the ΔTm at 5 µM (p110γ; human, 0.75 h, read-out: ΔTm50 p110γ) was 0.84 °C, the ΔTm at 5 µM (VPS34; human, 0.75 h, read-out: ΔTm50 VPS34) was 0.14 °C and the “ΔTm50 Akt” value (Akt [3]) was 2.44 °C. For the same compound, the “ΔTm50 p110β” value (p110β [4]; 240 min) was 5.78 °C and the “ΔTm50 Akt” value (Akt [5]) was 2.60 °C.
For Cc1nc(NC(=O)N2CCC[C@H]2C(N)=O)sc1-c1ccnc(C(C)(C)C(F)(F)F)c1 [BYL719], the “effect on Akt pS473” value (Akt pS473 in LNCaP cells) was “partial inhibitory effect”.
Work on Cc1c(Cn2c(C)nc3c(C(=O)O)cc(N4CCOCC4)cc32)cccc1C(F)(F)F [GSK2636771] yielded an EC50 (C4-2B cells [6]; 72 h) of 28.9 µM, an EC50 (C4-2B/MDV-R cells [7]; 72 h) of 42.3 µM and an EC50 (22RV1 cells; Homo sapiens, 22Rv1, 72 h) of 26.1 µM. The EC50 (PC-3 cells; Homo sapiens, PC-3, 72 h) was 14.5 µM, the “effect on Akt pS473” value (Akt pS473 in LNCaP cells) was “partial inhibitory effect” and the “effect on Akt pS473” value [1] was “lost their inhibitory effect”. The “effect on FBS-stimulated Akt pS473 levels” value (Akt pS473 in C4-2B cells) was “abolished”, the “effect on FBS-stimulated Akt pS473 levels” value [8] was “only partially suppressed” and the “cell cycle distribution (G0/G1 and S-phase)” value (shortened to “cell cycle distribution”) (C4-2B cells [9]) was “significantly increased G0/G1 population accompanied with a large reduction of S-phase cells”. For the same compound, the “cell cycle distribution” value (C4-2B/MDV-R cells [10]) was “significantly increased G0/G1 population accompanied with a large reduction of S-phase cells”, the CDK6 protein levels [11] was “no obvious alteration” and the “FBS-induced increase of cyclin D1 protein levels” value [11] was “largely suppressed”. For the same compound, the “p27^kip1 protein levels” value [11] was “largely elevated”, the CDK6 protein levels [12] was “no obvious alteration” and the “FBS-induced increase of cyclin D1 protein levels” value [12] was “largely suppressed”.
With CNC(=O)c1ccc(N2C(=S)N(c3ccc(C#N)c(C(F)(F)F)c3)C(=O)C2(C)C)cc1F [MDV3100] the “effect on FBS-stimulated Akt pS473 levels” value (Akt pS473 in C4-2B cells) was “enhanced”.
In the case of Cc1cc(C(C)Nc2ccccc2)c2nc(N3CCOCC3)cc(=O)n2c1 (stereo not drawn) [TGX221], the Aqueous solubility (aqueous solubility assay) is reported as < 1.0 mg/ml and <2.74 mM, the “ΔTm50 p110α” value (p110α; [13]) is reported as 1.57 °C and the “ΔTm50 p110β” value (p110β [2]; [13]) is reported as 04.02 °C. For the same compound, the “ΔTm50 p110γ” value (p110γ; [13]) was 0.68 °C, the “ΔTm50 VPS34” value (VPS34; [13]) was 0.42 °C and the “ΔTm50 Akt” value (Akt [3]) was 1.49 °C. The “ΔTm50 p110β” value (p110β [4]) was 1.72 °C, the “ΔTm50 Akt” value (Akt [5]) was 1.18 °C and the IC50 (human p110α/p85α) was 2.09 µM. It also gave an IC50 (human p110δ/p85α) of 0.374 µM, an EC50 (C4-2B cells [6]; C4-2B, 3 days) of 22.6 µM and an EC50 (C4-2B/MDV-R cells [7]; C4-2B/MDV-R, 3 days) of 31.3 µM. For the same compound, the EC50 (22RV1 cells; 22RV1, 3 days) was 17.6 µM, the EC50 (PC-3 cells; PC-3, 3 days) was 7.43 µM and the “effect on Akt pS473” value (Akt pS473 in LNCaP cells) was “partial inhibitory effect”. For the same compound, the “effect on Akt pS473” value [1] was “lost their inhibitory effect”, the “cell cycle distribution” value (C4-2B cells [9]) was “significantly increased G0/G1 population accompanied with a large reduction of S-phase cells” and the “cell cycle distribution” value (C4-2B/MDV-R cells [10]) was “significantly increased G0/G1 population accompanied with a large reduction of S-phase cells”.
